Broadly, the EC50 is the concentration that produces a half-maximal response. Usually CC50 stands for the concentration giving 50% cytotoxicity. Usually IC50 stands for the point on the concentration scale where inhibition reaches its midpoint.

Data on 5 compounds can be found in ChEMBL document CHEMBL1153581, “Synthesis, antiviral and anticancer activity of some novel thioureas derived from N-(4-nitro-2-phenoxyphenyl)-methanesulfonamide” (Eur J Med Chem, 2009).

≈ marks a conversion by molar mass, not a printed value. A value given as a limit tells only on which side of the number the result lay.

In one data set the test system is HeLa. In words: Cytotoxicity against human HeLa cells assessed as change in cell morphology. In kind it is functional. The method, boiled down:
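The minimum cytotoxic concentration (MCC) is the concentration causing a microscopically detectable alteration of cell morphology in the uninfected host cell culture.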

Data set [1] deals with Human alphaherpesvirus 1. In words: Antiviral activity against HSV1 KOS infected in HEL cells assessed as protection against virus-induced cytopathogenicity. It counts as functional. The settings on record: Human alphaherpesvirus 1, KOS.
The next data set deals with Human alphaherpesvirus 2. In words: Antiviral activity against Herpes simplex virus 2 infected in HEL cells assessed as protection against in virus-induced cytopathogenicity. In kind it is functional. (In general: Damage to the host cells serves as the signal in cytopathic effect assays.)
Data set [2] concerns Vesicular stomatitis virus. The data set is described as follows: Antiviral activity against sVesicular stomatitis virus infected in HEL cells assessed as protection against virus-induced cytopathogenicity. In kind it is functional.
Data set [3] concerns Human alphaherpesvirus 1. In words: Antiviral activity against acyclovir-resistant thymidine kinase-deficient HSV1 KOS infected in human HEL cells assessed as protection against virus-induced cytopathogenicity. The settings on record: Human alphaherpesvirus 1, KOS. In kind it is functional.
The subject of data set [4] is Vesicular stomatitis virus. In words: Antiviral activity against Vesicular stomatitis virus infected in human HeLa cells assessed as protection against virus-induced cytopathogenicity. In kind it is functional.
Data set [5] concerns Coxsackievirus B4. In words: Antiviral activity against Coxsackievirus B4 infected in human HeLa cells assessed as protection against virus-induced cytopathogenicity. In kind it is functional. The conditions noted are these: Enterovirus B.
The subject of data set [6] is Respiratory syncytial virus. In words: Antiviral activity against RSV infected in human HeLa cells assessed as protection against virus-induced cytopathogenicity. In kind it is functional.
Another data set has as its system Human respirovirus 3. The data set is described as follows: Antiviral activity against Parainfluenza-3 virus infected in african green monkey Vero cells assessed as protection against virus-induced cytopathogenicity. It counts as functional.
Data set [7] concerns Mammalian orthoreovirus 1. The data set is described as follows: Antiviral activity against Reovirus 1 infected in african green monkey Vero cells assessed as protection against virus-induced cytopathogenicity. In kind it is functional.
For the next data set, the system named is Sindbis virus. In words: Antiviral activity against Sindbis virus infected in african green monkey Vero cells assessed as protection against virus-induced cytopathogenicity. In kind it is functional.
Data set [8] has as its system Coxsackievirus B4. The data set is described as follows: Antiviral activity against Coxsackievirus B4 infected in african green monkey Vero cells assessed as protection against virus-induced cytopathogenicity. In kind it is functional. The settings on record: Enterovirus B.
For the next data set, the system named is Punta Toro virus. In words: Antiviral activity against Punta Toro virus infected in african green monkey Vero cells assessed as protection against virus-induced cytopathogenicity. It counts as functional.
Data set [9] in a line: Cytotoxicity against HEL cells assessed as change in cell morphology. In kind it is cell-based. The conditions noted are these: human. The essentials: (§1)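 HEL cell cultures examined under the microscope. Minimal cytotoxic concentration (MCC) is the concentration that causes a microscopically detectable alteration of cell morphology. Compounds were tested at subtoxic concentrations alongside the antiviral tests.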

The nature of data set [10]: Cytotoxicity against african green monkey Vero cells assessed as change in cell morphology. It counts as cell-based. The settings on record: chlorocebus sabaeus. The essentials: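 Vero cell cultures were used for the broad-spectrum antiviral screen. The MCC endpoint is the lowest concentration that causes a microscopically detectable alteration of cell morphology. Activity was called when 5 × MIC < MCC.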

For a further data set, the system named is Human betaherpesvirus 5. In words: Antiviral activity against Cytomegalovirus AD169 infected in HEL cells assessed as reduction in virus plaque formation. It counts as functional, organism-based. The conditions noted are these: Human betaherpesvirus 5, AD169, HEL. The method, boiled down:
(§2)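 Plaque reduction in HEL cells against CMV (AD-169, Davis) or VZV (TK⁺ OKA, TK⁻ 07/1), using a virus input of 20 PFU. EC50 is the concentration that reduced plaque formation by 50%.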

For a further data set, the system named is Cytomegalovirus. In words: Antiviral activity against Cytomegalovirus Davis infected in HEL cells assessed as reduction in virus plaque formation. It counts as functional, organism-based. The settings on record: Human betaherpesvirus 5, Davis. The method, boiled down: as §2
For data set [11], the system named is Human alphaherpesvirus 3. In words: Antiviral activity against Varicella Zoster Virus OKA infected in HEL cells assessed as reduction in virus plaque formation. In kind it is functional, organism-based. The settings on record: Human alphaherpesvirus 3, OKA. The essentials: as §2
Data set [12] relates to Human alphaherpesvirus 3. In words: Antiviral activity against thymidine kinase deficient Varicella Zoster Virus 07/1 infected in HEL cells assessed as reduction in virus plaque formation. It counts as functional, organism-based. The settings on record: Human alphaherpesvirus 3, 07/1, HEL. The essentials: as §2
A short description of data set [13]: Cytotoxicity against Cytomegalovirus infected HEL cells assessed as change in cell morphology. The conditions noted are these: human. In kind it is cell-based. The method, boiled down:
as §1

Data set [14] can be described thus: Cytotoxicity against Cytomegalovirus infected HEL cells assessed as reduction in cell growth. In kind it is cell-based. The settings on record: human.
A short description of data set [15]: Cytotoxicity against Varicella Zoster Virus infected human […] cells assessed as change in cell morphology. In kind it is cell-based.
Data set [16] can be described thus: Cytotoxicity against Varicella Zoster Virus infected human […] cells assessed as reduction in cell growth. In kind it is cell-based.
Data set [17] relates to Human immunodeficiency virus 2. The data set is described as follows: Antiviral activity against HIV-2 ROD infected human MT4 cells assessed as protection against virus-induced cytopathogenicity. In kind it is functional, organism-based. The settings on record: Human immunodeficiency virus 2, ISOLATE ROD. The method, boiled down:
(§3)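 HIV-1 (IIIB) or HIV-2 (ROD) infection of MT-4 cells, scored as protection against virus-induced cytopathicity. IC50 was derived from protection.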

Data set [18] relates to Human immunodeficiency virus 1. The data set is described as follows: Antiviral activity against HIV-1 3B infected human MT4 cells assessed as protection against virus-induced cytopathogenicity. The conditions noted are these: Human immunodeficiency virus 1, 3B. In kind it is functional, organism-based. The method, boiled down: as §3
Data set [19] is described as follows: Cytotoxicity against HIV-1 3B infected human MT4 cells. It counts as cell-based. The conditions noted are these: HIV-1 3B-infected MT4 cells.

With `CCCNC(=S)Nc1ccc(NS(C)(=O)=O)c(Oc2ccccc2)c1`, the MCC in the data set on HeLa is 200 µg/mL; in [9] it was 200 µg/mL; in data set [10], 40 µg/mL. Also, the MIC50 (in the data set with Human alphaherpesvirus 1 [1]; with Human alphaherpesvirus 2; in data set [2]; with Human alphaherpesvirus 1 [3]; in data set [4]; with Coxsackievirus B4 [5]) was greater than 40 µg/mL in each case. Also, the MIC50 in data set [6] is 40 µg/mL (≈ 105 µM); with Human respirovirus 3 it was greater than 8 µg/mL; in [7], greater than 8 µg/mL; in the data set on Sindbis virus, greater than 8 µg/mL; in the data set with Coxsackievirus B4 [8] it was greater than 8 µg/mL; in the data set on Punta Toro virus it was greater than 8 µg/mL. The EC50 in the data set with Human betaherpesvirus 5 was 54.7 µg/mL (≈ 144 µM); in the data set on Cytomegalovirus, 54.7 µg/mL (≈ 144 µM); in the data set with Human alphaherpesvirus 3 [11] it was greater than 20 µg/mL; with Human alphaherpesvirus 3 [12] it was greater than 20 µg/mL. In addition, the CC50 in data set [13] was greater than 100 µg/mL; in [14] it was 56 µg/mL (≈ 148 µM); in data set [15], 100 µg/mL (≈ 263 µM); in [16], 56 µg/mL (≈ 148 µM); in data set [19], 89.3 µg/mL (≈ 235 µM). For the same compound, the half-inhibitory concentration (IC50) in data set [17] and in data set [18] was greater than 89.3 µg/mL each time.
As to `CNC(=S)Nc1ccc(NS(C)(=O)=O)c(Oc2ccccc2)c1`, the MCC (with HeLa; in [9]; in data set [10]) was greater than 100 µg/mL each time. The MIC50 was greater than 100 µg/mL with Human alphaherpesvirus 1 [1]; greater than 100 µg/mL in the data set with Human alphaherpesvirus 2; greater than 100 µg/mL in data set [2]; greater than 100 µg/mL in the data set with Human alphaherpesvirus 1 [3]; 100 µg/mL (≈ 285 µM) in data set [4]; greater than 100 µg/mL with Coxsackievirus B4 [5]. Besides, the MIC50 (in data set [6]; with Human respirovirus 3; in [7]; with Sindbis virus; with Coxsackievirus B4 [8]; in the data set with Punta Toro virus) was greater than 100 µg/mL throughout. For the same compound, the IC50 in data set [17] and in data set [18] was greater than 125 µg/mL each time. In addition, the half-maximal cytotoxic concentration (CC50) in data set [19] was greater than 125 µg/mL.
Regarding `C=CCNC(=S)Nc1ccc(NS(C)(=O)=O)c(Oc2ccccc2)c1`, the MCC (in the data set on HeLa; in data set [9]; in data set [10]) was 200 µg/mL each time. For the same compound, the MIC50 (in the data set on Human alphaherpesvirus 1 [1]; in the data set with Human alphaherpesvirus 2; in [2]; with Human alphaherpesvirus 1 [3]; in data set [4]; with Coxsackievirus B4 [5]) was greater than 40 µg/mL in each case. Moreover, the MIC50 is 40 µg/mL (≈ 106 µM) in data set [6]; no less than 24 µg/mL in the data set on Human respirovirus 3; greater than 40 µg/mL in [7]; greater than 40 µg/mL in the data set on Sindbis virus; greater than 40 µg/mL in the data set with Coxsackievirus B4 [8]; greater than 40 µg/mL in the data set with Punta Toro virus. Further, the EC50 in the data set with Human betaherpesvirus 5 was determined as 54.7 µg/mL (≈ 145 µM); in the data set on Cytomegalovirus, 54.7 µg/mL (≈ 145 µM); in the data set on Human alphaherpesvirus 3 [11], 58.5 µg/mL (≈ 155 µM); in the data set with Human alphaherpesvirus 3 [12], 49 µg/mL (≈ 130 µM). Besides, the CC50 in data set [13] is greater than 100 µg/mL; in [14] it was 82.4 µg/mL (≈ 218 µM); in data set [15], greater than 100 µg/mL; in [16], 82.4 µg/mL (≈ 218 µM); in [19], 101 µg/mL (≈ 269 µM). In addition, the figures for the half-maximal inhibitory concentration (IC50) in [17] and in data set [18] were greater than 12.8 µg/mL and greater than 87.2 µg/mL, respectively.
`CS(=O)(=O)Nc1ccc(NC(=S)NCCc2ccc(Cl)cc2)cc1Oc1ccccc1`: the MCC was 100 µg/mL with HeLa, greater than 100 µg/mL in data set [9] and 100 µg/mL in data set [10]. The MIC50 was greater than 100 µg/mL in the data set with Human alphaherpesvirus 1 [1]; greater than 100 µg/mL in the data set with Human alphaherpesvirus 2; greater than 100 µg/mL in data set [2]; greater than 100 µg/mL in the data set on Human alphaherpesvirus 1 [3]; greater than 20 µg/mL in [4]; greater than 20 µg/mL with Coxsackievirus B4 [5]. Moreover, the MIC50 (in data set [6]; in the data set with Human respirovirus 3; in [7]; with Sindbis virus; in the data set with Coxsackievirus B4 [8]; in the data set with Punta Toro virus) was greater than 20 µg/mL throughout. The IC50 in data set [17] and in data set [18] was greater than 14.8 µg/mL each time. The compound also displayed a CC50 in [19] of 14.8 µg/mL (≈ 31.2 µM).
Take `CS(=O)(=O)Nc1ccc(NC(=S)NCc2ccccc2)cc1Oc1ccccc1`: the MCC (with HeLa; in data set [9]; in [10]) was 40 µg/mL throughout. The MIC50 (in the data set with Human alphaherpesvirus 1 [1]; in the data set on Human alphaherpesvirus 2; in data set [2]; in the data set on Human alphaherpesvirus 1 [3]; in data set [4]; in the data set with Coxsackievirus B4 [5]) was greater than 8 µg/mL in each case. Besides, the MIC50 (in data set [6]; in the data set on Human respirovirus 3; in data set [7]; with Sindbis virus; with Coxsackievirus B4 [8]; with Punta Toro virus) was greater than 8 µg/mL in each case. The EC50 in the data set with Human betaherpesvirus 5, with Cytomegalovirus, in the data set with Human alphaherpesvirus 3 [11] and with Human alphaherpesvirus 3 [12] was greater than 4 µg/mL throughout. For the same compound, the CC50 is 20 µg/mL (≈ 46.8 µM) in data set [13]; 45.2 µg/mL (≈ 106 µM) in data set [14]; 20 µg/mL (≈ 46.8 µM) in data set [15]; 45.2 µg/mL (≈ 106 µM) in data set [16]; 61.6 µg/mL (≈ 144 µM) in data set [19]. The IC50 in data set [17] is greater than 18.3 µg/mL; in data set [18], 20.1 µg/mL (≈ 47.1 µM).
